Experimental data from ChEMBL document CHEMBL1140927, “Discovery of N-(3-fluorophenyl)-1-[(4-([(3S)-3-methyl-1-piperazinyl]methyl)phenyl)acetyl]-4-piperidinamine (GSK962040), the first small molecule motilin receptor agonist clinical candidate” (J Med Chem, 2009).

Key:
Motilin receptor [1] = target: T1, Motilin receptor (Homo sapiens, UniProt O43193); experiment: Agonist activity at human recombinant motilin receptor expressed in CHO cells assessed as increase in intracellular calcium by FLIPR assay; format: functional, cell-based
In short: (§1)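 CHO-K1 cells stably transfected with human motilin receptor, grown in DMEM/HamF-12 with 10% FBS, 2 mM GlutaMAX, 1 mg/mL Geneticin; seeded 10 000 cells/well, 24 h. Loaded with Fluo 4 (2.5 µM) in Tyrodes with probenecid, 1 h at 37.5 °C. Compound top final 12 µM, 1-in-4 dilutions; fluorescence read over 1 min; max change over baseline, four-parameter logistic fit; intrinsic activity = curve maximum relative to motilin maximum.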

Motilin receptor [2] = target: T1, Motilin receptor; experiment: Intrinsic activity at human recombinant motilin receptor expressed in CHO cells relative to motilin; format: cell-based; in short: as §1
Cytochrome P450 3A4 [3] = target: T2, Cytochrome P450 3A4 (Homo sapiens, UniProt P08684); experiment: Inhibition of human CYP3A4 expressed in Escherichia coli using diethoxyfluorescein substrate assessed as decrease in enzyme activity by time dependent inhibition assay; format: ADME; design: unit not given here
Cytochrome P450 3A4 [4] = target: T2, Cytochrome P450 3A4; experiment: Inhibition of human CYP3A4 expressed in Escherichia coli using diethoxyfluorescein substrate by time dependent inhibition assay; format: ADME
Stomach [5] = experiment: Potentiation of electric field stimulated-rabbit gastric antrum contraction at 0.1 uM; format: functional, Oryctolagus cuniculus
In short: (§2)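 Isolated native rabbit gastric antrum tissue. Cholinergic contractions are evoked by electrical field stimulation (EFS), and compound is added at the stated concentration. The read-out is % potentiation of EFS-evoked contractions, n = 4-8.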

Stomach [6] = experiment: Potentiation of electric field stimulated-rabbit gastric antrum contraction at 0.3 uM; format: functional, Oryctolagus cuniculus; in short: as §2
[7] = Tmax in Sprague-Dawley rat at 5 mg/kg, po; format: ADME, organism-based; design: dose 5 mg/kg, route oral; conditions: in vivo
In short: (§3)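 Male Sprague-Dawley rats (n = 3), HCl salt suspended in 1% w/v methylcellulose at 1 mg free base/mL, oral gavage 5 mL/kg for 5 mg free base/kg; serial blood up to 12 h (8 h in a second study); diluted blood analysed by LC/MS/MS, LLQ 5 ng/mL.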

[8] = Cmax in Sprague-Dawley rat at 5 mg/kg, po; format: ADME, organism-based; design: dose 5 mg/kg, route oral; conditions: in vivo; in short: as §3
Cytochrome P450 3A4 [9] = target: T2, Cytochrome P450 3A4; experiment: Inhibition of human CYP3A4 expressed in Escherichia coli using 7BQ substrate by time dependent inhibition assay; format: ADME
Rattus norvegicus = experiment: AUC (0 to t) in Sprague-Dawley rat at 5 mg/kg, po; format: ADME, organism-based, Plasma; design: dose 5 mg/kg, route oral; conditions: in vivo; in short: as §3
Stomach [10] = experiment: Potentiation of electric field stimulated-rabbit gastric antrum contraction at 1 uM; format: functional, Oryctolagus cuniculus; in short: as §2
Cytochrome P450 3A4 [11] = target: T2, Cytochrome P450 3A4; experiment: Inhibition of human CYP3A4 expressed in Escherichia coli using diethoxyfluorescein substrate measured in 0 to 5 mins by time dependent inhibition assay; format: ADME
Cytochrome P450 3A4 [12] = target: T2, Cytochrome P450 3A4; experiment: Inhibition of human CYP3A4 expressed in Escherichia coli using diethoxyfluorescein substrate measured in 25 to 30 mins by time dependent inhibition assay; format: ADME
[13] = Half life in rabbit gastric antrum native tissue at 3 uM; format: ADME, tissue-based, Oryctolagus cuniculus, Stomach
Stomach [14] = experiment: Potentiation of electric field stimulated-rabbit gastric antrum contraction at 3 uM; format: functional, Oryctolagus cuniculus
In short: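 Isolated rabbit gastric antrum; cholinergic contractions evoked by electrical field stimulation, compound response expressed as % potentiation of EFS-evoked contraction, n = 4-8.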

[15] = Half life in rabbit gastric antrum native tissue at 0.3 uM; format: ADME, tissue-based, Oryctolagus cuniculus, Stomach
Cytochrome P450 2C19 = Cytochrome P450 2C19 (Homo sapiens, UniProt P33261); experiment: Inhibition of human CYP2C19; format: ADME
[16] = target: Voltage-gated inwardly rectifying potassium channel KCNH2 (Homo sapiens, UniProt Q12809); experiment: Binding affinity to human ERG
[17] = Oral bioavailability in Sprague-Dawley rat; format: ADME, organism-based; conditions: in vivo
In short: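 Male Sprague-Dawley rats (n = 3), two study days 2 days apart: 1 h IV infusion of 1 mg free base/kg in 0.9% saline (0.2 mg/mL, 5 mL/kg/h), then oral gavage 5 mg free base/kg in 1% methylcellulose; serial blood up to 12 h; LC/MS/MS, LLQ 5 ng/mL.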

Cytochrome P450 1A2 = target: T3, Cytochrome P450 1A2 (Homo sapiens, UniProt P05177); experiment: Inhibition of human CYP1A2; format: ADME
T3 sequence (P05177 whole entry): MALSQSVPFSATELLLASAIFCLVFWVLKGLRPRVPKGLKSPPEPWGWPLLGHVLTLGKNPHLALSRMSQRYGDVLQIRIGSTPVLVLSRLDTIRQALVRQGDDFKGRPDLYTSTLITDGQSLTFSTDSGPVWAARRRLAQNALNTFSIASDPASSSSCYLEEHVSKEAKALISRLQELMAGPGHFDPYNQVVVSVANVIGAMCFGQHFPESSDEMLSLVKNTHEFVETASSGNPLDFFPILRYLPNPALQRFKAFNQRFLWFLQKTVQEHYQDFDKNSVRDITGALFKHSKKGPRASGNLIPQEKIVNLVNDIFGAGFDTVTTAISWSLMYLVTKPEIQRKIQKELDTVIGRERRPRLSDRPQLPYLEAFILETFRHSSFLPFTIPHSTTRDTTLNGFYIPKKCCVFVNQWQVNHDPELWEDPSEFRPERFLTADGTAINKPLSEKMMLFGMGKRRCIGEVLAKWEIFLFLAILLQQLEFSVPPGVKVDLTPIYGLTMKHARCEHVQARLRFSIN

[18] = Protein binding in human plasma; format: ADME, cell-free; conditions: read-out: PPB (converted)
[19] = Oral bioavailability in Beagle dog; format: ADME, organism-based, Canis lupus familiaris; conditions: in vivo
In short: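 Three dogs, two study days 7 days apart: 1 h IV infusion of 2 mg free base/kg in 0.9% saline (0.4 mg/mL, 5 mL/kg/h), then same dogs oral gavage 5 mg free base/kg in 1% methylcellulose (1 mg/mL, 5 mL/kg); serial blood up to 30 h; LC/MS/MS, LLQ 5 ng/mL.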

Cytochrome P450 2D6 = Cytochrome P450 2D6 (Homo sapiens, UniProt P10635); experiment: Inhibition of human CYP2D6; format: ADME
[20] = Protein binding in rat plasma; format: ADME, cell-free; conditions: read-out: PPB (converted)
[21] = target: Growth hormone secretagogue receptor type 1 (Homo sapiens, UniProt Q92847); experiment: Agonist activity at human Ghrelin receptor; format: functional
Cytochrome P450 2C9 = Cytochrome P450 2C9 (Homo sapiens, UniProt P11712); experiment: Inhibition of human CYP2C9; format: ADME
Cytochrome P450 2C9, sequence (P11712 whole entry): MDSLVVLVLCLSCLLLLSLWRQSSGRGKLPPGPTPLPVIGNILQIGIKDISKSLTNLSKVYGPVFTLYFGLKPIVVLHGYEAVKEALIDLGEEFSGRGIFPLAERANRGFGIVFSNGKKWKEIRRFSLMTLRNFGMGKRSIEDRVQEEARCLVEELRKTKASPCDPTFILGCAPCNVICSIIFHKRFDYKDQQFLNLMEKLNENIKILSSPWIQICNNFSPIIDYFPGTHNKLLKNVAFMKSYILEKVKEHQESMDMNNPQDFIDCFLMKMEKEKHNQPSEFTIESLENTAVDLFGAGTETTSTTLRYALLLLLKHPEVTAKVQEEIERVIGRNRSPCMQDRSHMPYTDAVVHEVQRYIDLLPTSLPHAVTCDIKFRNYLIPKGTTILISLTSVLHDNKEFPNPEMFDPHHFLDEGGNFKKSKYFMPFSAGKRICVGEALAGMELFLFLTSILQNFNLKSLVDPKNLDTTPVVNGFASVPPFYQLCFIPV

T2 sequence (P08684 whole entry): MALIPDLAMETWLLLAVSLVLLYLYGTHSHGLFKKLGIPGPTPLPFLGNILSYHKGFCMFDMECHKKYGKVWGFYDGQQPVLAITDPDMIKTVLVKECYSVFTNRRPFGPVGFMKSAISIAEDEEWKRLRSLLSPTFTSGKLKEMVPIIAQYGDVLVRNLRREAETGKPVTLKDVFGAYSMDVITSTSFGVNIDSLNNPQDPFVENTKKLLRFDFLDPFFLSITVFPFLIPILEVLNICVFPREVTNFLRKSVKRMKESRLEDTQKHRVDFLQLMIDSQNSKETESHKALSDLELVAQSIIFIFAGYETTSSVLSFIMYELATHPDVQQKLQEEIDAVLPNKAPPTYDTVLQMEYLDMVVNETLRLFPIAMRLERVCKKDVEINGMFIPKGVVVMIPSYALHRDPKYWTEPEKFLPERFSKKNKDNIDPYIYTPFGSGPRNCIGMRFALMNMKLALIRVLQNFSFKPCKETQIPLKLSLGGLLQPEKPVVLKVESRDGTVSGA
T1 sequence (O43193 whole entry): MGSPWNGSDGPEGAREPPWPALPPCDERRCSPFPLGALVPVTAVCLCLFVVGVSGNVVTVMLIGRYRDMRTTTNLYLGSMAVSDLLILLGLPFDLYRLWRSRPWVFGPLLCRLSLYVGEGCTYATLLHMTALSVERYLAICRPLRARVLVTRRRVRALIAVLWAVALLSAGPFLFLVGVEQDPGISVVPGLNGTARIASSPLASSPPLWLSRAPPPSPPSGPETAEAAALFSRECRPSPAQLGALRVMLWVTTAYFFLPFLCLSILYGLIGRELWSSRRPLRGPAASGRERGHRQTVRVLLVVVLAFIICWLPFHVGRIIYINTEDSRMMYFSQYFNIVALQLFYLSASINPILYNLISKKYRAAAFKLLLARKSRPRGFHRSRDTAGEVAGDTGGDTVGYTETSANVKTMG
Voltage-gated inwardly rectifying potassium channel KCNH2, sequence (Q12809 whole entry): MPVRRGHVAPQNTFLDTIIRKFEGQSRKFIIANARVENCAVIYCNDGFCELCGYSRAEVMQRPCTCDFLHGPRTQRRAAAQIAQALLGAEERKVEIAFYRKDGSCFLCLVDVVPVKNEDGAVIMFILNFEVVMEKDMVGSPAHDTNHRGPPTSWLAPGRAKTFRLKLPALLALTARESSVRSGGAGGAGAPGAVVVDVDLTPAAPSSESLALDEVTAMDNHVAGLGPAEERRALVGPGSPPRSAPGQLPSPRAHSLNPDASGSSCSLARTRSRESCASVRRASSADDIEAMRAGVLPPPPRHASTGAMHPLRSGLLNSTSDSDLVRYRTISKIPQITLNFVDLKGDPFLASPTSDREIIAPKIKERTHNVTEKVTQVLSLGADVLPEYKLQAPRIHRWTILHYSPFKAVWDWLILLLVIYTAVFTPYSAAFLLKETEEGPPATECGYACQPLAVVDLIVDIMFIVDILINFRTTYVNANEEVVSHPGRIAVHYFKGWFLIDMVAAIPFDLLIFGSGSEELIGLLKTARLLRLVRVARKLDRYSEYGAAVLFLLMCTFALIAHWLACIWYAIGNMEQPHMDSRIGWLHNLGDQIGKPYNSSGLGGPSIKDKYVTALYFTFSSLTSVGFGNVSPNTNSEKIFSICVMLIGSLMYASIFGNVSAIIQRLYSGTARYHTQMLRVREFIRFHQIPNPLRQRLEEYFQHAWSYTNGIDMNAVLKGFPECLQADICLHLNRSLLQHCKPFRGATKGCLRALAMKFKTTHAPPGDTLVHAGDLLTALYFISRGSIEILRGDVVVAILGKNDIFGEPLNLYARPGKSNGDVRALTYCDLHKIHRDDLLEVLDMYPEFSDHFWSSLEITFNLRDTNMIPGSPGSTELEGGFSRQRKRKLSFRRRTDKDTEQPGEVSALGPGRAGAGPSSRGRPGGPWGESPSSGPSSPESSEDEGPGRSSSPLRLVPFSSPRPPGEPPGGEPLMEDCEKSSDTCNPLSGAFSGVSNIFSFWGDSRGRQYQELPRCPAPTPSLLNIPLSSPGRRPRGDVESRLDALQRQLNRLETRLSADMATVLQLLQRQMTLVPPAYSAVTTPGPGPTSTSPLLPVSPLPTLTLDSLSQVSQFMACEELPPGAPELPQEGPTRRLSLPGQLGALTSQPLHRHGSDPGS
Cytochrome P450 2C19, sequence (P33261 whole entry): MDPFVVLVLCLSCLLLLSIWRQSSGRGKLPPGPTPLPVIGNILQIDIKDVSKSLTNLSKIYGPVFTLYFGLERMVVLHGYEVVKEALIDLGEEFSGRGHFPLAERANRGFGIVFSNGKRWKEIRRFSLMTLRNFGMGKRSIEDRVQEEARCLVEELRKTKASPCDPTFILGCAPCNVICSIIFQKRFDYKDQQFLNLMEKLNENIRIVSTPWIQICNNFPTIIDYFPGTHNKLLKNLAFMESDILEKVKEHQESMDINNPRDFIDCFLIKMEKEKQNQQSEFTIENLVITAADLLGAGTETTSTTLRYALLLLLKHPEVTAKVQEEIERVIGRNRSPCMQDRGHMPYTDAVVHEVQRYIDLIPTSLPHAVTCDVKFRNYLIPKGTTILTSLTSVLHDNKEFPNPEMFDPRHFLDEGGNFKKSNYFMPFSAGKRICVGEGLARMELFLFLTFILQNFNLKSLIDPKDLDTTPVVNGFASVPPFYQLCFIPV
Cytochrome P450 2D6, sequence (P10635 whole entry): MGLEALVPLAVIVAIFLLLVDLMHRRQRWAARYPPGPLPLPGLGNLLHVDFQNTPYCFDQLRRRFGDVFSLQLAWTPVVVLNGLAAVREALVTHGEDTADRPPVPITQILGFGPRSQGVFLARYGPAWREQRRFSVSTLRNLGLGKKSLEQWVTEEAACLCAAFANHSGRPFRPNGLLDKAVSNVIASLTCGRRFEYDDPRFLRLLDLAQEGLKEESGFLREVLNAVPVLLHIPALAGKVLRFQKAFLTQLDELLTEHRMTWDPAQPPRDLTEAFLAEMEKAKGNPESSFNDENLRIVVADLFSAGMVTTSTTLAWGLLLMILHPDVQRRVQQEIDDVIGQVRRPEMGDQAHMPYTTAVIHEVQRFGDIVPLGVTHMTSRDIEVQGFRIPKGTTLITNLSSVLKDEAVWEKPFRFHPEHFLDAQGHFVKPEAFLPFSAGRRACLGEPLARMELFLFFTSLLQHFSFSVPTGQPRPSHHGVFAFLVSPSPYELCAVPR
Growth hormone secretagogue receptor type 1, sequence (Q92847 whole entry): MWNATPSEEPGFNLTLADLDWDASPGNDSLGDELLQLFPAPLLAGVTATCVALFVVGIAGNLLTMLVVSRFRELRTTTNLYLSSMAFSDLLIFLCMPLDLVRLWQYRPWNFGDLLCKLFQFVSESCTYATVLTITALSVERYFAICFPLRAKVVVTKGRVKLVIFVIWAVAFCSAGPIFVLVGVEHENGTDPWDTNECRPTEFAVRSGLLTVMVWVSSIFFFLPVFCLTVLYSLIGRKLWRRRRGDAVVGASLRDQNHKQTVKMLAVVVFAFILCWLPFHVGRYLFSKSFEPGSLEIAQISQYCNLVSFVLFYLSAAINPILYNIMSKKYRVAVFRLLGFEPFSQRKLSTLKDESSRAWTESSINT

In the case of `C[C@@H]1CN(Cc2ccc(C(C)(C)C(=O)N3CCC(Nc4ccc(F)cc4)CC3)cc2)C[C@H](C)N1`, the EC50 (Motilin receptor [1]) is reported as 0.0316 µM, the Intrinsic activity (Motilin receptor [2]) is reported as 0.7 and the Activity (Cytochrome P450 3A4 [3]) is reported as 6.1. For the same molecule, the IC50 (Cytochrome P450 3A4 [4]) was 4.7 µM.

For `C[C@H]1CN(Cc2ccc(CC(=O)N3CCC(Nc4cccc(C#N)c4)CC3)cc2)CCN1`, the Activity (Stomach [5]) was 98%, the EC50 (Motilin receptor [1]) was 0.00398 µM and the Activity (Stomach [6]) was 218%. The Intrinsic activity (Motilin receptor [2]) was 1.1, the Tmax [7] was 240 min and the Cmax [8] was 200 nM. It also gave an Activity (Cytochrome P450 3A4 [3]) of 2, an IC50 (Cytochrome P450 3A4 [9]) of 58 µM and an IC50 (Cytochrome P450 3A4 [4]) of 36 µM. The AUC (Rattus norvegicus) was 2.8 kg·min/L and the Activity (Stomach [10]) was 462%.

For `CC[C@H]1OC(=O)[C@H](C)[C@@H](O[C@H]2C[C@@](C)(OC)[C@@H](O)[C@H](C)O2)[C@H](C)[C@@H](O[C@@H]2O[C@H](C)C[C@H](N(C)C)[C@H]2O)[C@](C)(O)C[C@@H](C)C(=O)[C@H](C)[C@@H](O)[C@]1(C)O` [ERYTHROMYCIN], the Activity (Stomach [5]) was 14%, the Activity (Stomach [6]) was 69% and the Intrinsic activity (Motilin receptor [2]) was 1.3. It also gave an IC50 (Cytochrome P450 3A4 [11]) of 1.9 µM, an IC50 (Cytochrome P450 3A4 [12]) of 0.19 µM and a half-life at 3 µM [13] of 24 min. The Activity (Stomach [14]) was 490% and the Activity (Stomach [10]) was 189%.

With `C[C@H]1CN(Cc2ccc(CC(=O)N3CCC(Nc4cccc(F)c4)CC3)cc2)CCN1` the Intrinsic activity (Motilin receptor [2]) was 0.9.

`C[C@H]1CN(Cc2ccc(CCC(=O)N3CCC(Nc4ccc(F)cc4)CC3)cc2)CCN1` gave an EC50 (Motilin receptor [1]) of 0.0631 µM and an Intrinsic activity (Motilin receptor [2]) of 1.2.

`CCCC[C@H](NC(=O)[C@H](CCCNC(=N)N)NC(=O)[C@H](CCC(N)=O)NC(=O)[C@H](CC(C)C)NC(=O)[C@H](CCC(=O)O)NC(=O)CNC(=O)[C@H](Cc1ccc(O)cc1)NC(=O)[C@@H](NC(=O)[C@H](Cc1ccccc1)NC(=O)[C@@H](NC(=O)[C@@H]1CCCN1C(=O)[C@@H](NC(=O)[C@@H](N)Cc1ccccc1)C(C)C)[C@@H](C)CC)[C@@H](C)O)C(=O)N[C@@H](CCC(N)=O)C(=O)N[C@@H](CCC(=O)O)C(=O)N[C@@H](CCCCN)C(=O)N[C@@H](CCC(=O)O)C(=O)N[C@@H](CCCNC(=N)N)C(=O)N[C@@H](CC(N)=O)C(=O)N[C@@H](CCCCN)C(=O)NCC(=O)N[C@@H](CCC(N)=O)C(=O)O` gave an Activity (Stomach [5]) of 721%, an Activity (Stomach [6]) of 740% and a half-life at 0.3 µM [15] of 11.4 min.

`C[C@H]1CN(Cc2ccc(CC(=O)N3CCC(Nc4cccc(F)c4)CC3)cc2)CCN1` [CAMICINAL] showed an EC50 (Motilin receptor [1]) of 0.0126 µM, an IC50 (Cytochrome P450 2C19) of over 100 µM and an Activity (Stomach [6]) of 53%. For the same molecule, the Tmax [7] was 120 min, the Cmax [8] was 400 nM and the IC50 [16] was 15.8 µM. For the same molecule, the Activity (Cytochrome P450 3A4 [3]) was 1.4, the half-life at 3 µM [13] was 46.9 min and the bioavailability [17] was 48%. It also gave an IC50 (Cytochrome P450 1A2) of over 100 µM, an Activity (Stomach [14]) of 248% and a fraction unbound [18] of 0.17. It also gave a bioavailability [19] of 51%, an IC50 (Cytochrome P450 2D6) of 34 µM and an AUC (Rattus norvegicus) of 12 kg·min/L. It also gave an Activity (Stomach [10]) of 108%, a fraction unbound [20] of 0.37 and an EC50 [21] of over 1 µM. It also gave an IC50 (Cytochrome P450 2C9) of over 100 µM.

Work on `C[C@@H]1CN(Cc2ccc(-c3cccnc3C(=O)N3CCC(Nc4ccc(F)cc4)CC3)cc2)C[C@H](C)N1` yielded an EC50 (Motilin receptor [1]) of 0.00398 µM, an IC50 (Cytochrome P450 2C19) of over 23 µM and an IC50 (Cytochrome P450 3A4 [11]) of 20 µM. It also gave an IC50 (Cytochrome P450 3A4 [12]) of 1.4 µM, an IC50 [16] of over 31.6 µM and an IC50 (Cytochrome P450 1A2) of over 23 µM. The Activity (Stomach [14]) was 343%, the IC50 (Cytochrome P450 2D6) was over 23 µM and the IC50 (Cytochrome P450 2C9) was over 23 µM.
